Experimental data as given in ChEMBL document CHEMBL4354843, “Structure-Based Design of a Potent and Selective Covalent Inhibitor for SRC Kinase That Targets a P-Loop Cysteine” (J Med Chem, 2020).
The source made the active and inactive calls. The calls are words filed in the database; no cut-off is given here.

Tests used:
[1] = molecular target: Phosphatidylinositol 4,5-bisphosphate 3-kinase catalytic subunit gamma isoform (Homo sapiens) (UniProt P48736); experiment: Binding affinity to wild-type human partial length PIK3CG (S144 to A1102 residues) expressed in mammalian expression system assessed as residual binding level at 1 uM by Kinomescan method relative to control
Chain of Phosphatidylinositol 4,5-bisphosphate 3-kinase catalytic subunit gamma isoform (Homo sapiens) (P48736 whole entry, looked up, the tested form may be a part, canonical isoform): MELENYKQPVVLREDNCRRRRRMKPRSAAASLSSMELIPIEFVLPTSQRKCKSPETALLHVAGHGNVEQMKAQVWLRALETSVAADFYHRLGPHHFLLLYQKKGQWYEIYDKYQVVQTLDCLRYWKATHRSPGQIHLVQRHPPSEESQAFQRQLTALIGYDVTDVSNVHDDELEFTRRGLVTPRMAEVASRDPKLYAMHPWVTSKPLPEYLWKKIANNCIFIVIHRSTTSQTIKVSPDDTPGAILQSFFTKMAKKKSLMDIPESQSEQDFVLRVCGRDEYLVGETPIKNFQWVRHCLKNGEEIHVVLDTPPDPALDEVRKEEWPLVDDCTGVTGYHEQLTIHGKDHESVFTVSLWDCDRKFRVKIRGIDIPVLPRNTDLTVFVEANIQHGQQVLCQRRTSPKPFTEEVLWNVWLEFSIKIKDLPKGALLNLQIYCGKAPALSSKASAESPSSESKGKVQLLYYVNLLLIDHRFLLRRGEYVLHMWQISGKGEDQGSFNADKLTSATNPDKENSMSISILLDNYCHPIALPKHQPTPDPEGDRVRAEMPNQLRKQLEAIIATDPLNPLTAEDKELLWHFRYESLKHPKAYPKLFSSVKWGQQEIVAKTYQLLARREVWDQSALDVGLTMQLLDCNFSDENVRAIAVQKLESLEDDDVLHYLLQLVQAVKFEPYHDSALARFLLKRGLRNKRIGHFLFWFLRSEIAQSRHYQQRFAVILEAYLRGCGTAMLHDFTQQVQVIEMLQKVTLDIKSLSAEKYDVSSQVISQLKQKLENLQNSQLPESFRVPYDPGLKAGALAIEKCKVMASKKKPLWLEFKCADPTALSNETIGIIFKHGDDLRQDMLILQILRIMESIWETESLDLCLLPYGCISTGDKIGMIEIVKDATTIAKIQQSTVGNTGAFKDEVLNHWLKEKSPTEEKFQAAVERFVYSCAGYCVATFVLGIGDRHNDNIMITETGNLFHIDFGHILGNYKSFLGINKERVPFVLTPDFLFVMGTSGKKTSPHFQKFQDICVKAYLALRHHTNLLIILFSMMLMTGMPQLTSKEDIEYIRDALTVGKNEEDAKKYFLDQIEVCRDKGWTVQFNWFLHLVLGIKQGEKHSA

[2] = molecular target: Cyclin-dependent kinase 5 (Homo sapiens) (UniProt Q00535); experiment: Binding affinity to wild-type human full length CDK5 (M1 to P292 residues) expressed in bacterial expression system assessed as residual binding level at 1 uM by Kinomescan method relative to control
Chain of Cyclin-dependent kinase 5 (Homo sapiens) (Q00535 whole entry, looked up, the tested form may be a part): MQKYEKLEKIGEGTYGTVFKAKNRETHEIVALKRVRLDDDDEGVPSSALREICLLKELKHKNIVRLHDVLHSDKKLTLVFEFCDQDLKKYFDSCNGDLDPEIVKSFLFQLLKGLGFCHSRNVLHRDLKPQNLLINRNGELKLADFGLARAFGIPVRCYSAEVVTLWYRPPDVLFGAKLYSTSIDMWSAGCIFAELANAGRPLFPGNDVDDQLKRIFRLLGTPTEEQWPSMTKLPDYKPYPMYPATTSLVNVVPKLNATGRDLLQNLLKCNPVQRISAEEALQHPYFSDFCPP
Procedure, shortened: (§1)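 Active-site-directed KinomeScan competition binding panel covering 468 kinases, compound tested at 1 μM. Each readout is the kinase signal remaining with compound, expressed as a percentage of the DMSO control. […]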

MDA-MB-231 = experiment: Antiproliferative activity against human MDA-MB-231 cells assessed as reduction in cell viability incubated for 72 hrs by cell-titer glo assay; conditions: MDA-MB-231, 72 h
[3] = molecular target: Dual specificity mitogen-activated protein kinase kinase; MEK1/2 (Homo sapiens) (UniProt P36507+Q02750); experiment: Inhibition of MEK1/2 in human NCI-H1975 cells assessed as blocking of MEK1/2 pulldown at 1 uM in presence of TL13-68 incubated for 2 hrs by Western blot analysis; format: cell-based
Procedure, shortened: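 H1975 or HCC827 cells treated with 1 μM compound or DMSO for 2 h, rinsed twice in cold PBS, and lysed in M-PER with protease/phosphatase inhibitors. Lysate rocked overnight at 4 °C with 1 μM TL13-68, then streptavidin pulldown with five cold washes. Bound kinases detected by Western blot. Two independent experiments.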

[4] = molecular target: Serine/threonine-protein kinase 35 (Homo sapiens) (UniProt Q8TDR2); experiment: Binding affinity to wild-type human partial length STK35 (G182 to A534 residues) expressed in bacterial expression system assessed as residual binding level at 1 uM by Kinomescan method relative to control
[5] = molecular target: Inhibitor of nuclear factor kappa-B kinase subunit alpha (Homo sapiens) (UniProt O15111); experiment: Binding affinity to wild-type human full length IKK-alpha (M1 to E745 residues) expressed in mammalian expression system assessed as residual binding level at 1 uM by Kinomescan method relative to control; procedure, shortened: as §1
Chain of Inhibitor of nuclear factor kappa-B kinase subunit alpha (Homo sapiens) (O15111 whole entry, the tested form may be a part): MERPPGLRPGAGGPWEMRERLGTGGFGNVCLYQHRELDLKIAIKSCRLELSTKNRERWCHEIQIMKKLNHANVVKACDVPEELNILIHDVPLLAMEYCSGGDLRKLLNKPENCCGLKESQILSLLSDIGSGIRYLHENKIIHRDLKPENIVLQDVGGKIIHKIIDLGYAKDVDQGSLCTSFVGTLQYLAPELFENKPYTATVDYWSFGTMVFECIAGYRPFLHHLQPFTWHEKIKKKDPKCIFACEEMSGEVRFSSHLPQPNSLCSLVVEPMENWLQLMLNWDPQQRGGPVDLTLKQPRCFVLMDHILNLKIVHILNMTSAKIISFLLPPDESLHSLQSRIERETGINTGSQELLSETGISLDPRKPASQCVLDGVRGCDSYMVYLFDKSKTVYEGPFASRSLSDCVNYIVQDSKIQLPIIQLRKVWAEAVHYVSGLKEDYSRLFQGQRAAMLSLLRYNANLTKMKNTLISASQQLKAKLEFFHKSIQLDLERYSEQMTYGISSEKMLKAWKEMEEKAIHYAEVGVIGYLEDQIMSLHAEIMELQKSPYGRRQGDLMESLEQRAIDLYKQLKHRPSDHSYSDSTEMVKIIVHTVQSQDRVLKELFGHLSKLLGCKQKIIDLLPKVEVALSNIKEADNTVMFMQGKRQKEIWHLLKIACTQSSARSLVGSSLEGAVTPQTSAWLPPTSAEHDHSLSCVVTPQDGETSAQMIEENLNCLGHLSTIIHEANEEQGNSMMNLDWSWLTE

[6] = molecular target: Dual specificity protein kinase TTK (Homo sapiens) (UniProt P33981); experiment: Binding affinity to wild-type human partial length TTK (N505 to V798 residues) expressed in bacterial expression system assessed as residual binding level at 1 uM by Kinomescan method relative to control
Chain of Dual specificity protein kinase TTK (Homo sapiens) (P33981 whole entry, the tested form may be a part): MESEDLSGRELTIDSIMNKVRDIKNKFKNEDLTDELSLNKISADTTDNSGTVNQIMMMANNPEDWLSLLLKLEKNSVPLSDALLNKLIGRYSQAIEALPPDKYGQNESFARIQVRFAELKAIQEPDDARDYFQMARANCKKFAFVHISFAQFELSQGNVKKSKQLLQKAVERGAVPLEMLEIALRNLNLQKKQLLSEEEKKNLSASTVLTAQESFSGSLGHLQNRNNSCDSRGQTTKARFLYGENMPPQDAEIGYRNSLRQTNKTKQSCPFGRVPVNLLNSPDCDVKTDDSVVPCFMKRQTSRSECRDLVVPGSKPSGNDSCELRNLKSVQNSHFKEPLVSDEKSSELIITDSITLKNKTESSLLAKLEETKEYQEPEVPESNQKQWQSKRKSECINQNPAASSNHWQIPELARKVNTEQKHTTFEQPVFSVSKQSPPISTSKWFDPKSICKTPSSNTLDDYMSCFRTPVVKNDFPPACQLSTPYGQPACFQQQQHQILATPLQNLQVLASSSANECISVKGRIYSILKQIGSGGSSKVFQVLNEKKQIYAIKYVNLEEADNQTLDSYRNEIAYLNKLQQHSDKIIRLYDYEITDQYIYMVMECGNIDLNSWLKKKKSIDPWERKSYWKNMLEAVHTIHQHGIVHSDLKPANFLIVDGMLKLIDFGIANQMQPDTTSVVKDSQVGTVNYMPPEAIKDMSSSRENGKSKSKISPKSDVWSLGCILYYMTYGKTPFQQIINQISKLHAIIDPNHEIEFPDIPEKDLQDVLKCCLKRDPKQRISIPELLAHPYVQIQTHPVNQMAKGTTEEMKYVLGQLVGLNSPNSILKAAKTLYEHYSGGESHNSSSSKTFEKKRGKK
Procedure, shortened: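 Active site-directed competition binding panel (KinomeScan, 468 kinases). Test compound at 1 μM. Read-out is kinase binding remaining versus DMSO control, expressed as percent of control. Scores above 35% are treated as weak binding.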

[7] = molecular target: Tyrosine-protein kinase BTK (Homo sapiens) (UniProt Q06187); experiment: Binding affinity to wild-type human full length BTK (M1 to S659 residues) expressed in mammalian expression system assessed as residual binding level at 1 uM by Kinomescan method relative to control
Procedure, shortened: (§2)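 KinomeScan, an active site-directed competition binding panel of 468 kinases. The test compound was at 1 μM. The readout is remaining kinase binding as a percentage of the DMSO control. Scores above 35% were treated as weak binding and not listed.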

[8] = molecular target: Serine/threonine-protein kinase TAO3 (Homo sapiens) (UniProt Q9H2K8); experiment: Binding affinity to wild-type human partial length TAOK3 (M1 to T316 residues) expressed in mammalian expression system assessed as residual binding level at 1 uM by Kinomescan method relative to control
[9] = molecular target: Epidermal growth factor receptor (Homo sapiens) (UniProt P00533); experiment: Binding affinity to wild-type human partial length EGFR (R669 to V1011 residues) expressed in bacterial expression system assessed as residual binding level at 1 uM by Kinomescan method relative to control
[10] = molecular target: Tyrosine-protein kinase CSK (Homo sapiens) (UniProt P41240); experiment: Binding affinity to wild-type human full length CSK (M1 to L450 residues) expressed in bacterial expression system assessed as residual binding level at 1 uM by Kinomescan method relative to control; procedure, shortened: as §2
[11] = molecular target: Tyrosine-protein kinase JAK3 (Homo sapiens) (UniProt P52333); experiment: Binding affinity to wild-type human partial length JAK3 JH1 catalytic domain (I781 to S1124 residues) expressed in mammalian expression system assessed as residual binding level at 1 uM by Kinomescan method relative to control
Procedure, shortened: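 Active-site-directed competition binding panel of 468 kinases (KinomeScan), compound at 1 μM. The read-out is kinase remaining bound, given as a percentage of the DMSO control. […]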

[12] = molecular target: Insulin receptor (Homo sapiens) (UniProt P06213); experiment: Binding affinity to wild-type human partial length INSR (P997 to E1318 residues) expressed in mammalian expression system assessed as residual binding level at 1 uM by Kinomescan method relative to control
[13] = molecular target: MAP kinase-activated protein kinase 5 (Homo sapiens) (UniProt Q8IW41); experiment: Binding affinity to wild-type human partial length MAPKAPK5 (M1 to D322 residues) expressed in mammalian expression system assessed as residual binding level at 1 uM by Kinomescan method relative to control
Chain of MAP kinase-activated protein kinase 5 (Homo sapiens) (Q8IW41 whole entry, the tested form may be a part): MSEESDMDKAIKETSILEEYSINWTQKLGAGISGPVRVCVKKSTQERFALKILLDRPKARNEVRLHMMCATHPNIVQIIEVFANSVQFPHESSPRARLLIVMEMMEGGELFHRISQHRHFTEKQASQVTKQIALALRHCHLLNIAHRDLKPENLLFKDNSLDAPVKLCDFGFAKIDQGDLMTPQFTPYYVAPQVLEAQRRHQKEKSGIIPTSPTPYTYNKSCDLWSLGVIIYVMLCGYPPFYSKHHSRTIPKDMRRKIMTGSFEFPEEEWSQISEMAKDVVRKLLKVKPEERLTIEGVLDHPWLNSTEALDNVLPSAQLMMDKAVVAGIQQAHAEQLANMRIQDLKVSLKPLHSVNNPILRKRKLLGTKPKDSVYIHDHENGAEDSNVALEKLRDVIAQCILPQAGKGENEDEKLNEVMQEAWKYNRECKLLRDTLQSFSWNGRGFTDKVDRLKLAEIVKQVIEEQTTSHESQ

[14] = molecular target: Serine/threonine-protein kinase 26 (Homo sapiens) (UniProt Q9P289); experiment: Binding affinity to wild-type human full length MST4 (M1 to P416 residues) expressed in mammalian expression system assessed as residual binding level at 1 uM by Kinomescan method relative to control
Procedure, shortened: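 Active-site-directed competition binding panel (KinomeScan) covering 468 kinases. Test agent was screened at 1 μM. The read-out is the remaining kinase signal expressed relative to a DMSO control. Scores above 35%, taken as weak binding, were not reported.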

[15] = molecular target: G protein-coupled receptor kinase 4 (Homo sapiens) (UniProt P32298); experiment: Binding affinity to wild-type human full length GRK4 (M1 to C578 residues) expressed in bacterial expression system assessed as residual binding level at 1 uM by Kinomescan method relative to control; procedure, shortened: as §1
Chain of G protein-coupled receptor kinase 4 (Homo sapiens) (P32298 whole entry, looked up, the tested form may be a part): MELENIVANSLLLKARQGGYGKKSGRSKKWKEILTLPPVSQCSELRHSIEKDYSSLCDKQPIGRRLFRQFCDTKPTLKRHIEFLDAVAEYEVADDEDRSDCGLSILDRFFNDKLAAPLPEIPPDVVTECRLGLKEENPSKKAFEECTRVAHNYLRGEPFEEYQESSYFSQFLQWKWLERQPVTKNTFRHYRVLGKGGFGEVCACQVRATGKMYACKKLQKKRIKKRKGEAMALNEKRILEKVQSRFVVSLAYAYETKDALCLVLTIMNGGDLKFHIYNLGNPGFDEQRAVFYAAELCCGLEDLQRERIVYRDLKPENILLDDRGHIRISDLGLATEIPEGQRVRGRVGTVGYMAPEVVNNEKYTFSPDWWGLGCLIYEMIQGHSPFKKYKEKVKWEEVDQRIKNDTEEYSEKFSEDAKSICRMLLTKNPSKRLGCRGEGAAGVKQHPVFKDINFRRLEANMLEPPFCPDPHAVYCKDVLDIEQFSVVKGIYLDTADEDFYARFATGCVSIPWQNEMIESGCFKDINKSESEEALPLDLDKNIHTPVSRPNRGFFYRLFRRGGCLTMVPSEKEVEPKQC

[16] = molecular target: Cyclin-dependent kinase 4 (Homo sapiens) (UniProt P11802); experiment: Binding affinity to wild-type human full length CDK4 (M1 to E303 residues) expressed in mammalian expression system assessed as residual binding level at 1 uM by Kinomescan method relative to control; procedure, shortened: as §1
Chain of Cyclin-dependent kinase 4 (Homo sapiens) (P11802 whole entry, the tested form may be a part): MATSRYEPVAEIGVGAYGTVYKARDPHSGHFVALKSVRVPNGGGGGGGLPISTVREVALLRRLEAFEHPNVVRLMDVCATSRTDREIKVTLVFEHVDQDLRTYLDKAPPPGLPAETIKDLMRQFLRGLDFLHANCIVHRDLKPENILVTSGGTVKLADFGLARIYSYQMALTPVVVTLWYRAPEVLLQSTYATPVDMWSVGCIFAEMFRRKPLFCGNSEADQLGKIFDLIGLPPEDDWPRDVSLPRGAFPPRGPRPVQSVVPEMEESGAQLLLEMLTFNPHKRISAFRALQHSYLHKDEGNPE

[17] = molecular target: TGF-beta receptor type-2 (Homo sapiens) (UniProt P37173); experiment: Binding affinity to wild-type human partial length TGFBR2 (I218 to K567 residues) expressed in bacterial expression system assessed as residual binding level at 1 uM by Kinomescan method relative to control
Chain of TGF-beta receptor type-2 (Homo sapiens) (P37173 whole entry, the tested form may be a part): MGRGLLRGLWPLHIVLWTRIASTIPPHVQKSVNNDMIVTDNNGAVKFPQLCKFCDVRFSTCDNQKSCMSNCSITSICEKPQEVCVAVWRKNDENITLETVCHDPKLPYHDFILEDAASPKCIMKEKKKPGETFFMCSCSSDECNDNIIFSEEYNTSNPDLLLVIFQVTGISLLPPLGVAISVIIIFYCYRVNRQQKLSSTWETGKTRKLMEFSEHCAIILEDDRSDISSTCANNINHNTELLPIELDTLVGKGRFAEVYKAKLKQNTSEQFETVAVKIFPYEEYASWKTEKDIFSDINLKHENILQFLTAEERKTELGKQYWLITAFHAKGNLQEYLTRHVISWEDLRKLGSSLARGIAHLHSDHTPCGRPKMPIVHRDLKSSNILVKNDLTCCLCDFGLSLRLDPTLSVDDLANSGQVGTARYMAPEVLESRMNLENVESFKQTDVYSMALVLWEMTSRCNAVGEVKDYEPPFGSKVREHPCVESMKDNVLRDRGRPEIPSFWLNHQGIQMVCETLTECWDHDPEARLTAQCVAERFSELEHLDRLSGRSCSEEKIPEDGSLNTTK

[18] = molecular target: Serine/threonine-protein kinase BRSK2 (Homo sapiens) (UniProt Q8IWQ3); experiment: Binding affinity to wild-type human full length BRSK2 (M1 to L674 residues) expressed in bacterial expression system assessed as residual binding level at 1 uM by Kinomescan method relative to control; procedure, shortened: as §1

Compound `C=CC(=O)Nc1ccccc1Nc1nc(Nc2ccc(N3CCN(C)CC3)cc2)ncc1C(=O)Nc1c(C)cccc1Cl` has an Activity [1] of 100%, an Activity [2] of 100% and an IC50 (MDA-MB-231) of 300 nM. The inhibition [3] was “inactive”, the Activity [4] was 100% and the Activity [5] was 100%. It also gave an Activity [6] of 94%, an Activity [7] of 0.1% and an Activity [8] of 100%. It also gave an Activity [9] of 80%, an Activity [10] of 1.3% and an Activity [11] of 88%. For the same compound, the Activity [12] was 100%, the Activity [13] was 100% and the Activity [14] was 85%. The Activity [15] was 100%, the Activity [16] was 97% and the Activity [17] was 100%. It also gave an Activity [18] of 100%.
